{"data": "Experimental data of several laboratories", "target": "NUAK family SNF1-like kinase 2 (NUAK2, Homo sapiens, UniProt Q9H093)", "Sequence (Q9H093 1-628, as in one of the studies)": "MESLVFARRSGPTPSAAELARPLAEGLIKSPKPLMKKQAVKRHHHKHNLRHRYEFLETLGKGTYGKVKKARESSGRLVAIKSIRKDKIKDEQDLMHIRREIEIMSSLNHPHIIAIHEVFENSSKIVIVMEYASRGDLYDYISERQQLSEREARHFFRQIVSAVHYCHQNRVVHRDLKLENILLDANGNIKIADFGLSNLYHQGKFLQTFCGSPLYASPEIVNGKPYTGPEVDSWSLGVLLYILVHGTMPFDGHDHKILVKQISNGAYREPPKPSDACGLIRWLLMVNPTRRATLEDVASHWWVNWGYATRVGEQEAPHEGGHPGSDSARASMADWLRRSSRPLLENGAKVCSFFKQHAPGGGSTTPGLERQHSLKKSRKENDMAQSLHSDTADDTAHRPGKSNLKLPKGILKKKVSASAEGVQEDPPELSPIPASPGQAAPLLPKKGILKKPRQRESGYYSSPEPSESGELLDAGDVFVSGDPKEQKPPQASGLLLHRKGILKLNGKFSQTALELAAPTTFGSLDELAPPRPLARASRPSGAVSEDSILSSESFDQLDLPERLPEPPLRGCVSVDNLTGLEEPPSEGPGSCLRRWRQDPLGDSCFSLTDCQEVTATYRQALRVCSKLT", "note": "Each line is one published result; the experiments were not run side by side."}
{"SMILES": "O=C(N1CCS(=O)(=O)CC1)N1C[C@H](c2ccc(OC(F)(F)F)cc2)C[C@H](c2nc(C3CC3)no2)C1", "effect on": "cell-free assay", "method": "competition with immobilised ligand", "concentration": "1 µM", "remaining binding [%]": 100}
{"SMILES": "N[C@H]1CCN(c2nccc(-c3cnn4ncccc34)n2)C1", "effect on": "binding", "concentration": "1 µM", "remaining binding [%]": 100}
{"SMILES": "O=C(c1ccc(Nc2ncc(Cl)c(-c3ccc(Cl)s3)n2)cc1)N1CCC(N2CCCC2)CC1", "effect on": "binding", "method": "competition with immobilised ligand", "concentration": "1 µM", "remaining binding [%]": 0.4}
{"SMILES": "CNC(=O)Nc1ccc2c(c1)CC[C@@]21OC(=O)N(CC(=O)N(Cc2ccc(F)cc2)[C@@H](C)C(F)(F)F)C1=O", "effect on": "cell-free assay", "method": "competition with immobilised ligand", "concentration": "1 µM", "remaining binding [%]": 74}
{"SMILES": "CC(C)(C)c1ccc(-c2nc(CBr)nn2-c2cccc(O)c2)cc1", "effect on": "cell-free assay", "method": "competition with immobilised ligand", "concentration": "10 µM", "remaining binding [%]": 74}
{"SMILES": "F[C@@H]1CCN(c2nccc(-c3cnn4ncccc34)n2)C1", "effect on": "binding", "concentration": "1 µM", "remaining binding [%]": 88}
{"SMILES": "O=C(Nc1c[nH]nc1C(=O)NC1CCNCC1)c1cc(F)cc(F)c1", "effect on": "binding", "method": "competition with immobilised ligand", "concentration": "1 µM", "remaining binding [%]": 100}
{"SMILES": "Nc1c(C(=O)NCc2ccc(C(=O)NCCCC3CCCCC3)cc2)cnn1-c1ccccc1", "effect on": "cell-free assay", "method": "competition with immobilised ligand", "concentration": "0.1 µM", "remaining binding [%]": 100}
{"SMILES": "C[C@@H]1CN(c2ccc3ncc(-c4ccc5[nH]nc(C6CC6)c5c4)n3n2)C[C@H](C)O1", "effect on": "binding", "method": "competition with immobilised ligand", "concentration": "0.5 µM", "remaining binding [%]": 58}
{"SMILES": "CC1CCCN1c1nccc(-c2cnn3ncccc23)n1 (stereo not shown)", "effect on": "binding", "concentration": "1 µM", "remaining binding [%]": 85}
{"SMILES": "Cn1cc(Cl)c2c(Oc3c(F)cc(Nc4cc(Cl)nc(N)n4)cc3F)ccnc21", "effect on": "cell-free assay", "method": "competition with immobilised ligand", "concentration": "0.1 µM", "remaining binding [%]": 85}
{"SMILES": "COc1cnc(Nc2cccc(S(N)(=O)=O)c2)nc1N1CCN(c2ccccc2)C(=O)C1", "effect on": "binding", "method": "competition with immobilised ligand", "concentration": "1 µM", "remaining binding [%]": 54}
{"SMILES": "FC(F)(F)Oc1cccc(-c2cnc3ccc(-c4ccncc4)nn23)c1", "effect on": "binding", "method": "competition with immobilised ligand", "concentration": "5 µM", "remaining binding [%]": 37}
{"SMILES": "CNC(=O)[C@@H]1CC[C@@H](n2c(-c3ccc4cnccc4c3)nc3ccc(C(=O)NCc4cccc(C(N)=O)c4)cc32)C1", "effect on": "binding", "method": "competition with immobilised ligand", "concentration": "1 µM", "remaining binding [%]": 100}
{"SMILES": "CS(=O)(=O)NCC[C@H](NC(=O)c1cncc2c1cnn2-c1ccc(F)cc1)c1ccnc(S(C)(=O)=O)c1", "effect on": "cell-free assay", "method": "competition with immobilised ligand", "concentration": "1 µM", "remaining binding [%]": 100}
{"SMILES": "c1cnn2ncc(-c3ccnc(N4CCC45COC5)n3)c2c1", "effect on": "binding", "concentration": "1 µM", "remaining binding [%]": 64}
{"SMILES": "Cc1cnc(Nc2ccc(C(=O)N3CCC(N4CCCC4)CC3)cc2)nc1-c1cc2ccccc2s1", "effect on": "binding", "method": "competition with immobilised ligand", "concentration": "1 µM", "remaining binding [%]": 1}
{"SMILES": "CN(C)c1nccc(-c2cnc3ncccn23)n1", "effect on": "binding", "concentration": "1 µM", "remaining binding [%]": 83}
{"SMILES": "Cc1c(NC(=O)c2cc(C(N)=O)nc3cc(F)ccc23)c(C(F)(F)F)nn1Cc1ccc(C#N)cc1", "effect on": "cell-free assay", "method": "competition with immobilised ligand", "concentration": "1 µM", "remaining binding [%]": 83}
{"SMILES": "O=C(c1ccc(Nc2ncc(Cl)c(-c3cc4ccccc4s3)n2)cc1)N1CCC(N2CCCC2)CC1", "effect on": "binding", "method": "competition with immobilised ligand", "concentration": "1 µM", "remaining binding [%]": 0.8}
{"SMILES": "C[C@H](NC(=O)c1cnc2n1[C@](C)(Cc1ccc(C#N)cc1)C(=O)N2c1cc(Cl)c(F)c(Cl)c1)C(=O)NC1(c2ccccn2)CC1", "effect on": "cell-free assay", "method": "competition with immobilised ligand", "concentration": "1 µM", "remaining binding [%]": 100}
{"SMILES": "C[C@H]1CCN(c2nccc(-c3cnn4ncccc34)n2)C1", "effect on": "binding", "concentration": "1 µM", "remaining binding [%]": 79}
